The nature of this data set: Toxicity liver stage against HepG2, at 10uM. Type of data set: cell-based. Further details: test concentration 10 uM, cell line HepG2-A16-CD81EGFP. As to conditions: human, HepG2-A16-CD81EGFP cells; read-out: INHIBITION
The method, boiled down:
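Uninfected HepG2-A16-CD81EGFP cells, 3 × 10^3 per well, 1536-well, plated on prespotted compound at 10 μM final, parasite-free screening media added to match infected plates; puromycin 10 μM positive, DMSO 0.5% negative; run in parallel with 48 h PbLuc assay at 37 °C, 5% CO2; viability by CellTiter-Glo luminescence, normalized to controls.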
Take `Cc1cc2[nH]c(=O)c(=O)[nH]c2cc1S(=O)(=O)NC1CCC(C)CC1` (stereo not given): the cytotoxicity at 10 µM was -10.5%. Regarding `CC(C)(C)c1c[nH]c([C@@H]2COCCN2C2CCC2)n1`, the cytotoxicity at 10 µM came out at 5.99%. To `O=C(C1CCN(S(=O)(=O)N2CCCC2)CC1)N1CCC2(CC1)OCCO2` belongs -17.9%. Next, `CCN1Cc2cc(F)ccc2N(C(C)=O)CCC1=O`: -4.78%; `C=Cc1ccc(CSc2nc3c(c(=O)[nH]2)CN(CCC)CC3)cc1`: -4.68%; `CN1CCCN(C(=O)c2nnn(-c3ccc(C(F)(F)F)cc3)n2)CC1`: -7.37%.

For `CCS(=O)(=O)N1CCc2nc(N3CCCC3)nc(N(C)C)c2CC1`, the cytotoxicity at 10 µM was determined as 14.3%. To `O=C(CC1CC1)N1CCCn2c(nnc2Cn2cccc2)C1` belongs 10.7%; to `CC(C)CN1C[C@H]2CCN(C(=O)C3CCCO3)CC[C@H]2S1(=O)=O` (stereo not given in full), 19.3%; to `CC1CCN(c2ccc3c(-c4ncc(C(=O)O)s4)noc3c2)CC1`, 2.13%. `CCc1nn2c(=N)c(C#N)n[nH]c2c1-c1ccc(OC)cc1`: the cytotoxicity at 10 µM is -3.73%. To `CCN1CCN(C(=O)C2CC(=O)N(c3cnn(C(C)C)c3)C2)CC1` (stereo not given) belongs 5.61%. With `CS(=O)(=O)N[C@@H]1CN(Cc2ccccc2)C[C@H]1O`, the cytotoxicity at 10 µM was -2.92%. Take `CCCC(=O)N1CCCCC1c1nc(N(C)C)ncc1-c1cc(C)no1` (stereo not given): the cytotoxicity at 10 µM was found to be 4.94%. Next, `O=C(c1ccc(-n2cccn2)nc1)N1CCC(c2ccn[nH]2)C1` (stereo not given): -0.399%; `CC(=O)N1CCN([C@@H]2CN(C(=O)c3ccccc3C)C[C@H]2O)CC1`: -3.79%; `Cc1ccsc1CN(CCCO)Cc1nc2ccccc2[nH]1`: -21.3%.

`CN1CCNC(Cc2ccc(-c3ccccc3)cc2)C1=O` (stereo not given): the cytotoxicity at 10 µM was -41.9%. To `Cc1n[nH]c(C)c1-c1cnc(CC2CCN(C(C)C)CC2)cn1` belongs 22.3%; to `CCN(Cc1ccncc1)CC1(O)CCN(C(=O)c2ccccc2C)C1` (stereo not given), -22%; to `CC1CCN(CCNCc2cc(-c3ccccc3)cn3nnnc23)CC1`, -20.4%. To `CC(C)N1C(=O)CN(CCOCCO)CC1(C)C` belongs 1.94%.

Take `Cc1ccccc1C(C)NC(=O)CN1CCN(Cc2ccc(Br)s2)CC1` (stereo not given): the cytotoxicity at 10 µM turned out to be 22.9%. As for `CC(C)NC(=O)CN(C)C(=O)c1csc(Cc2ccccc2F)n1`, the cytotoxicity at 10 µM came out at 3.24%. To `Cc1cc(C)n(C2CCCN(C(=O)c3ccnc(N(C)C)c3)C2)n1` (stereo not given) belongs 1.9%; to `Cc1nnc(CN2CCCC2c2ccc3c(c2)OCCCO3)n1C` (stereo not given), 4.86%; to `Cc1cc(C(=O)NCC2CCCC2)c(C)n1-c1cccnc1`, 5.69%. In the case of `CSCC(CCO)Nc1cccc(C(F)(F)F)n1` (stereo not given), the cytotoxicity at 10 µM turned out to be 0.515%.

Regarding `COc1ccc(NC(=O)COc2nn(C)c3nc(C)cc(C)c23)cn1`, the cytotoxicity at 10 µM is -4.36%. To `Cc1cnc(C(NC(=O)NCC2(CO)CC2)C2CC2)s1` (stereo not given) belongs 1.8%. To `CCN1CCCC1CN(CCN(C)C)S(=O)(=O)c1ccccc1C#N` (stereo not given) belongs -8.58%. To `CC(C)(C)OC(=O)N1CCC[C@H](NCC2=CCCOC2)C1` belongs -6.93%; to `Cc1nn(C)c(C)c1OCC(=O)N1CCCC1`, -10.9%. Regarding `COCCn1cc(NC(=O)NCC2CCN(c3ccccc3)C2)cn1` (stereo not given), the cytotoxicity at 10 µM was found to be 2.21%. To `CC(C)N1CCC(Nc2ccn(C)n2)C1=O` (stereo not given) belongs -0.794%. To `CC(C)(C)CC(=O)NCC(=O)Nc1ccn(CCCn2ccnc2)n1` belongs 10.6%; to `CCCN(CCC)C(=O)CN(C)Cc1cnc(C)s1`, 20.9%; to `CN(C(=O)CCc1nc(C2CC2)no1)c1cc(C#N)c2ccccc2n1`, 0.55%. `COCCCn1ccc(NS(=O)(=O)c2cc(F)c(C)cc2F)n1`: the cytotoxicity at 10 µM worked out at 19.1%.

In the case of `CN(C)C1CCN(C(=O)NCc2ccc(Cn3cncn3)cc2)CC1`, the cytotoxicity at 10 µM is -3.6%. Turning to `Cc1ccc(NC(=O)Cn2cc(I)cn2)cc1`, the cytotoxicity at 10 µM is 9.06%.

`CN(C)C(=O)CNC(=O)Nc1cccc(Cl)c1SC(F)F`: the cytotoxicity at 10 µM was 1.31%.

Turning to `NS(=O)(=O)N1CCc2ccc(NC(=O)Cc3ccc(F)cc3)cc21`, the cytotoxicity at 10 µM is -9.06%. Consider `O=C([C@@H]1CCS(=O)(=O)[C@@H]2CN(c3ncccn3)C[C@@H]21)N1CCOCC1`, for which the cytotoxicity at 10 µM is -100%. To `Cc1nc(C)c2c(n1)CCN(C(=O)C1(C#N)CC1)CC2` belongs -102%; to `CS(=O)(=O)NC[C@]12COC[C@H]1CN(C(=O)C1CC=CC1)C2`, -105%. `O=C(c1cccs1)N1CCC2(CC1)CN(c1ccsc1)C(=O)CO2`: the cytotoxicity at 10 µM was -70.5%.

Regarding `CCCn1ncc(CN(Cc2cccnc2)Cc2ccsc2)c1C`, the cytotoxicity at 10 µM is 13.1%. To `O=C(CCCn1ccnc1)N[C@H]1CN(C2CCCC2)C[C@@H]1C1CC1` belongs 7.69%; to `CCCn1ccnc1CN1CCC(Oc2ccc(Cl)cc2)(C(=O)O)CC1`, 3.47%.

With `Cc1cncc(NC(=O)c2ccc(CN3CCCC(C(N)=O)C3)cc2)c1` (stereo not given), the cytotoxicity at 10 µM was found to be 0.86%. Next, `CC(=O)N1CCCN(C(C(=O)O)c2cccc(C)c2C)CC1` (stereo not given): -2.75%; `Cc1n[nH]cc1C(=O)NCc1cccnc1N1CCc2ccccc2C1`: 8.81%; `Nc1nc2c(c(NCC(c3cccnc3)N3CCOCC3)n1)CCNC2` (stereo not given): 9.03%. To `CCc1cc(C(=O)N2CCCn3nc(CCC(=O)O)cc3C2)cs1` belongs -3.32%; to `CCOc1ccc(-c2ccnc(C3CC3)n2)cc1C(=O)O`, -0.173%. Next, `COc1ccc2c(c1)C(C(=O)N(C)CCCc1nccn1C)CC(=O)N2` (stereo not given): -56%.

As for `Cc1ccc(-c2ccc(Cl)nn2)cc1S(N)(=O)=O`, the cytotoxicity at 10 µM was -12.3%. To `CC(C)(O)CN1CCN(C(=O)COCc2ccccc2Cl)CC1` belongs -4.72%. To `CNS(=O)(=O)Cc1ccc(CNC(=O)c2cccc(C)n2)cc1` belongs -3.79%; to `CC(=O)N(C)c1nc(CN2CCCCC2Cn2cncn2)cs1` (stereo not given), -5.79%.

`Cc1ccc(C(=O)NS(=O)(=O)c2cccc3cnccc23)c(=O)[nH]1`: the cytotoxicity at 10 µM is -8.16%.

Take `O=C(NCC1CCOC1)Nc1ccc(OCC(F)(F)F)nc1` (stereo not given): the cytotoxicity at 10 µM was -5.41%. To `CCc1nc2n(n1)CC(NCC(=O)Nc1ccc(Cl)cn1)CC2` (stereo not given) belongs -10.3%; to `Cc1cnn(CC2CCCN2C(=O)c2cc(Cl)ccc2F)c1` (stereo not given), -5.82%; to `Cc1occc1C(=O)N1CCC[C@]2(C[C@@H](OCc3ccccn3)CO2)C1`, -72.4%.

Turning to `Cc1noc(C)c1CN1CCN(Cc2cccnc2)c2ncccc2C1`, the cytotoxicity at 10 µM was -67.1%. Next, `O=C(NCc1cnc2n1CCN(Cc1nccs1)C2)c1ccno1`: -104%; `CCC(C)N1Cc2c(C(=O)N3CCCC3)nn(C)c2C1` (stereo not given): -5.03%. Next, `O=C(C1CCOCC1)N1C[C@@H]2CN(Cc3ccsc3)CCO[C@@H]2C1`: -77.5%.

For the origin of these results see ChEMBL document CHEMBL4513216, “Probing the Open Global Health Chemical Diversity Library for Multistage-Active Starting Points for Next-Generation Antimalarials” (ACS Infect Dis, 2020).
